# ChEMBL document CHEMBL6074625, “Thiazolidine-2,4-dione hybrids as dual alpha-amylase and alpha-glucosidase inhibitors: design, synthesis, in vitro and in vivo anti-diabetic evaluation” (RSC Med Chem, 2024)
# Active and inactive are the calls of the source. The calls are words filed in the database; no cut-off is given here.
# Experiments:
# Rattus norvegicus [1] = assay: Anti-diabetic activity against in streptozotocin-induced diabetic Wistar rat model assessed as reduction in blood glucose level at 10 mg/kg, po administered for 21 days measured on day 35 by tail puncture method; type: functional, organism-based; settings: time 35.0 day
# Method in brief: (§1)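 STZ given on day 1; oral treatment started day 14, with vehicle 0.5% CMC in controls. Six groups: normal, vehicle, STZ, STZ + two test compounds, STZ + pioglitazone. Blood glucose (tail puncture, glucometer) and body weight recorded on days 1, 4, 14 and 35. One-way ANOVA.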
# PANC-1 [2] = assay: Antioxidant activity in human PANC-1 cells assessed as decrease in high glucose induced ROS production by measuring minimum fractional index at 5 uM incubated for 24 hrs by DCFDA-staining based flow cytometry analysis; type: functional
# Method in brief: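 PANC-1 cells (1 × 10⁵/well) grown 24 h at 37 °C, 5% CO₂, then pre-treated 1 h with 5 μM compound. Exposed to glucose (stated 10 μM) for 23 h. Stained with 10 μM DCFH-DA for 30 min at 37 °C, rinsed, and ROS read by flow cytometry as DCFDA/FITC mean fluorescence intensity.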
# Rattus norvegicus [3] = species: Rattus norvegicus; assay: Anti-diabetic activity against STZ-induced diabetic Wistar rat model assessed as increase increase in number of eosinophils level; type: functional, organism-based
# Method in brief: (§2)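 STZ-diabetic Wistar rats in six groups (normal, vehicle 0.5% CMC oral, STZ, STZ + test compounds, STZ + pioglitazone); oral treatment started day 14 after STZ on day 1. Markers measured in serum, pancreatic homogenate or whole blood, as named in each line. Groups compared by one-way ANOVA.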
# Rattus norvegicus [4] = species: Rattus norvegicus; assay: Anti-diabetic activity against STZ-induced diabetic Wistar rat model assessed as increase increase in number of monocytes level; type: functional, organism-based; method in brief: as §2
# Rattus norvegicus [5] = species: Rattus norvegicus; assay: Anti-diabetic activity in high glucose induced alpha-amylase expression in fasted STZ-induced diabetic Wistar rat model assessed as alpha-amylase level in pancreas by measuring minimum fractional index incubated for 23 hrs and measured after 24 hrs by flow cytometric analysis (reference value: 2590 + 199.74); type: functional
# [6] = molecular target: alpha-glucosidase (Saccharomyces cerevisiae); assay: Inhibition of Saccharomyces cerevisiae alpha-glucosidase using 4-nitrophenyl-alpha-D-glucopyranoside as substrate incubated with compound for 15 to 20 min by absorbance based analysis
# Rattus norvegicus [7] = assay: Antidiabetic activity against STZ-induced oxidative stress in Wistar rats model assessed as increase GSH serum level at 10 mg/kg, po administered for 21 days measured on day 35 by absorbance based UV-spectroscopic analysis; type: functional, organism-based; settings: time 35.0 day; method in brief: as §2
# Rattus norvegicus [8] = assay: Antidiabetic activity against streptozotocin-induced Wistar rat assessed as decrease in total cholesterol at 10 mg/kg, po administered for 21 days measured on day 35; type: functional, organism-based; settings: time 35.0 day; method in brief: as §2
# Rattus norvegicus [9] = assay: Antidiabetic activity against streptozotocin-induced Wistar rat assessed as increase in PPAR-gamma level at 10 mg/kg, po administered for 21 days measured on day 35 by ELISA analysis; type: functional, organism-based; settings: time 35.0 day; method in brief: as §2
# Rattus norvegicus [10] = assay: Antidiabetic activity against streptozotocin-induced Wistar rat assessed as increase BUN level in serum at 10 mg/kg, po administered for 21 days measured on day 35; type: functional, organism-based; settings: time 35.0 day; method in brief: as §2
# Rattus norvegicus [11] = assay: Antioxidant activity in fasted STZ-induced diabetic Wistar rat model assessed as decrease in high glucose induced ROS production in pancreas by measuring minimum fractional index at 10 mg/kg, po administration for 21 days and measured on day 35; type: functional; settings: time 35 day
# Method in brief: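 Rat pancreas mashed through a 70 μm strainer in FACS buffer. Processed by centrifugation (300 × g and 800 × g, 21 °C), 42% Percoll and 5 min RBC lysis. Cells washed, stained with DCFH-DA, and ROS read on a flow cytometer.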
# Rattus norvegicus [12] = assay: Antidiabetic activity against streptozotocin-induced Wistar rat assessed as increase in serum amylase level at 10 mg/kg, po administered for 21 days measured on day 35 by ELISA analysis; type: functional, organism-based; settings: time 35.0 day; method in brief: as §2
# PANC-1 [13] = assay: Anti-diabetic activity against high glucose induced human PANC-1 cells assessed as decrease in glucose induced alpha-glucosidase expression by measuring by measuring minimum fractional index at 5 uM incubated for 23 hrs and measured after 24 hrs by flow cytometric analysis (reference value: 4361 +/- 257.83); type: functional
# Rattus norvegicus [14] = assay: Antidiabetic activity against streptozotocin-induced Wistar rat assessed as increase in serum SGPT level at 10 mg/kg, po administered for 21 days measured on day 35; type: functional, organism-based; settings: time 35.0 day; method in brief: as §2
# Rattus norvegicus [15] = assay: Anti-diabetic activity against in streptozotocin-induced diabetic Wistar rat model assessed as reduction in blood glucose level at 10 mg/kg, po administered as single dose and measured upto 120 min by oral glucose tolerance test; type: functional, organism-based
# Method in brief: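 Wistar rats fasted 16 h, given a single oral 10 mg kg⁻¹ dose, then oral glucose 2 g kg⁻¹ immediately. Blood glucose taken by tail puncture with a glucometer at 0, 15, 30, 60, 90 and 120 min. Groups compared by ANOVA.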
# Rattus norvegicus [16] = assay: Antidiabetic activity against streptozotocin-induced Wistar rat assessed as increase creatinine level in serum at 10 mg/kg, po administered for 21 days measured on day 35; type: functional, organism-based; settings: time 35.0 day; method in brief: as §2
# PANC-1 [17] = assay: Cytotoxicity against human PANC-1 cells assessed as inhibition of cell viability at upto 100 uM incubated for 24 hrs by MTT assay; type: toxicity, cell-based; settings: panc-1, 24 h
# Method in brief: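 PANC-1 cells seeded at 9 × 10³ per well, triplicate, 24 h at 37 °C, 5% CO₂. Treated with 5, 10, 20, 40, 60, 80 and 100 μM for another day. MTT (5 mg mL⁻¹ stock) 3 h at 37 °C, plates centrifuged, formazan dissolved in DMSO 30 min dark, A570. Viability compared by one-way ANOVA with Tukey test.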
# Rattus norvegicus [18] = species: Rattus norvegicus; assay: Anti-diabetic activity against STZ-induced diabetic Wistar rat model assessed as increase increase in number of white blood cell count level; type: functional, organism-based; method in brief: as §2
# PANC-1 [19] = assay: Inhibition of high glucose induced alpha-amylase expressed in human PANC-1 cells assessed as decrease alpha-glucosidase level by measuring minimum fractional index incubated for 23 hrs and measured after 24 hrs by flow cytometric analysis; type: functional, cell-based
# Rattus norvegicus [20] = species: Rattus norvegicus; assay: Anti-diabetic activity against STZ-induced diabetic Wistar rat model assessed as increase increase in number of neutrophils level; type: functional, organism-based; method in brief: as §2
# Rattus norvegicus [21] = species: Rattus norvegicus; assay: Anti-inflammatory activity in STZ-induced diabetic Wistar rat model assessed as decrease in IL-1beta level in blood by ELISA method
# INS1 = assay: Cytotoxicity against rat INS1 cells assessed as inhibition of cell viability at upto 100 uM incubated for 24 hrs by MTT assay; type: toxicity, cell-based; settings: ins1, 24 h
# Method in brief: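 INS-1 MTT run as for PANC-1: 20 × 10³ cells per well in triplicate, 24 h at 37 °C/5% CO₂, then 5–100 μM (7 levels) for another day. MTT (5 mg mL⁻¹ stock) 3 h, centrifugation, DMSO solubilisation 30 min in dark, absorbance at 570 nm.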
# Rattus norvegicus [22] = assay: Antidiabetic activity against streptozotocin-induced Wistar rat assessed as reduction in serum ALP level at 10 mg/kg, po administered for 21 days measured on day 35; settings: time 35.0 day
# [23] = Toxicity against STZ-induced diabetic Wistar rat model assessed as body weight loss at 10 mg/kg, po measured on day 14; type: organism-based; settings: in vivo, 336 h, time 14 day; method in brief: as §1
# Rattus norvegicus [24] = species: Rattus norvegicus; assay: Anti-diabetic activity against STZ-induced diabetic Wistar rat model assessed as increase increase in number of lymphocytes level; type: functional, organism-based; method in brief: as §2
Structure (SMILES),Activity (Rattus norvegicus [1]),Activity_index (PANC-1 [2]),Activity (Rattus norvegicus [3]),Activity (Rattus norvegicus [4]),Activity index (Rattus norvegicus [5]),IC50 [6],Activity (Rattus norvegicus [7]),Activity (Rattus norvegicus [8]),Activity (Rattus norvegicus [9]),Activity (Rattus norvegicus [10]),Activity_index (Rattus norvegicus [11]),Activity (Rattus norvegicus [12]),Activity_index (PANC-1 [13]),Activity (Rattus norvegicus [14]),Activity (Rattus norvegicus [15]),Activity (Rattus norvegicus [16]),Activity (PANC-1 [17]),Activity (Rattus norvegicus [18]),Activity (PANC-1 [19]),Activity (Rattus norvegicus [20]),also measured
C#CCOc1ccc(/C=C2\SC(=O)N(Cc3cccc([N+](=O)[O-])c3)C2=O)cc1OCC,Active,85.2,Active,Active,2250,5.15 µM,Active,Active,Active,Active,164,inactive,752,Active,Active,Active,Non-toxic,Active,Dose-dependent-effect,Active,Activity (Rattus norvegicus [21]): Active; Activity (INS1): Non-toxic; Activity (Rattus norvegicus [22]): Active; Activity [23]: Toxic; Activity (Rattus norvegicus [24]): Active
C=CCOc1ccc(/C=C2\SC(=O)N(Cc3cccc([N+](=O)[O-])c3)C2=O)cc1OCC,Active,97.6,Active,Active,676,9.8 µM,Active,Active,Active,Active,674,inactive,2242,Active,Active,Active,Non-toxic,Active,Dose-dependent-effect,Active,Activity (Rattus norvegicus [21]): Active; Activity (INS1): Non-toxic; Activity (Rattus norvegicus [22]): Active; Activity [23]: Toxic; Activity (Rattus norvegicus [24]): Active
